For seven compounds, Ki, Activity and deltaT results are on record in ChEMBL document CHEMBL1155976, “Synthesis and preliminary pharmacological evaluation of imidazo[2,1-f]purine-2,4-dione derivatives” (Eur J Med Chem, 2009).

Active and inactive are the calls of the source. No cut-off for these calls is given here.

Experiment [1] addresses 5-hydroxytryptamine receptor 2A (Rattus norvegicus, UniProt P14842). The experiment in a line: Displacement of [3H]ketanserin from 5HT2A receptor in rat cerebral cortex after 20 mins by liquid scintillation counting. The experiment is classed as tissue-based. Summed up: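 Rat cerebral cortex homogenised in 50 mM Tris-HCl pH 7.7, spun at 32000 × g, preincubated 10 min at 37 °C, resuspended in 50 volumes. Incubated with 0.6 nM [3H]-ketanserin and test agent (10^-10 to 10^-4 M) at 37 °C for 20 min; mianserin as displacer. GF/B filtration, scintillation counting; Ki from ≥3 experiments, 10 concentrations in triplicate.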

For another experiment, the target named is D(2) dopamine receptor (Rattus norvegicus, UniProt P61169). The experiment in a line: Displacement of [3H]spiperone from dopamine D2 receptor in rat striatum membrane after 30 mins by liquid scintillation counting. The experiment is classed as cell membranes. Summed up:
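Rat striatum homogenised in 50 mM potassium phosphate pH 7.4 and spun twice at 20000 × g. Membranes (3 mg wet weight) incubated with 1 nM [3H]-spiperone and test agent in 0.5 ml for 30 min at 37 °C. Nonspecific binding with (+)butaclamol. GF/B filtration, two washes with ice-cold buffer, scintillation counting; Ki from ≥3 experiments, 10 concentrations in triplicate.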

The target of experiment [2] is T1, 5-hydroxytryptamine receptor 1A (Rattus norvegicus, UniProt P19327).
T1 sequence (P19327 whole entry): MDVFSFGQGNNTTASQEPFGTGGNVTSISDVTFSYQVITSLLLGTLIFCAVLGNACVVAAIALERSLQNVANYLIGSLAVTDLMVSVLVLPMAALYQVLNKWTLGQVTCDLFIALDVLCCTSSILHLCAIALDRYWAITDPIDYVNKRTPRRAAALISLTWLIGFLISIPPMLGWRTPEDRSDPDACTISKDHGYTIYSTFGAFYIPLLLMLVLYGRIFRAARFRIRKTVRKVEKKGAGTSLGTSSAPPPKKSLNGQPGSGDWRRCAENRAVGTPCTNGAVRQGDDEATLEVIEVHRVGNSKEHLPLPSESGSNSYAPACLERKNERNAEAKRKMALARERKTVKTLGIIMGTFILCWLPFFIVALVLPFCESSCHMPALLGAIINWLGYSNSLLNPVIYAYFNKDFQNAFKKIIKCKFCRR
As to the kind of experiment: Displacement of [3H]8-OH-DPAT from 5HT1A receptor in rat cerebral cortex after 15 mins by liquid scintillation counting. The experiment is classed as tissue-based.

Experiment [3] relates to Mus musculus. The experiment in a line: Agonist activity at 5HT1A receptor in ip dosed Swiss albino mouse assessed as decrease in rectal temperature. The experiment is classed as functional, organism-based. Summed up:
(§1)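 Male Albino Swiss mice (24–28 g), free food and water, room at 20 ± 1 °C; test agent suspended in 1% aqueous Tween 80, given ip at 10 ml/kg. Rectal temperature read with a thermometer at 30, 60, 90 and 120 min after dosing. Result expressed as Δt from basal temperature taken at the start; six to ten animals per group, each used once.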

The test system of experiment [4] is Mus musculus. As to the kind of experiment: Agonist activity at 5HT1A receptor in Swiss albino mouse assessed as decrease in rectal temperature at 5 mg/kg, ip after 90 mins. The experiment is classed as functional, organism-based. The arrangement: dose 5 mg/kg. In short, it runs like this: as §1
The test system of experiment [5] is Mus musculus. The experiment in a line: Agonist activity at 5HT1A receptor in Swiss albino mouse assessed as decrease in rectal temperature at 10 mg/kg, ip after 60 mins. The experiment is classed as functional, organism-based. The arrangement: dose 10 mg/kg. In short, it runs like this: as §1
Experiment [6] concerns Mus musculus. As to the kind of experiment: Agonist activity at 5HT1A receptor in Swiss albino mouse assessed as decrease in rectal temperature at 5 mg/kg, ip after 60 mins. The experiment is classed as functional, organism-based. The arrangement: dose 5 mg/kg. Summed up:
as §1

Experiment [7] has as its system Mus musculus. As to the kind of experiment: Agonist activity at 5HT1A receptor in Swiss albino mouse assessed as decrease in rectal temperature at 10 mg/kg, ip after 30 mins. The experiment is classed as functional, organism-based. On the set-up: dose 10 mg/kg. Summed up: as §1
Experiment [8] deals with Mus musculus. As to the kind of experiment: Agonist activity at 5HT1A receptor in Swiss albino mouse assessed as decrease in rectal temperature at 5 mg/kg, ip after 30 mins. The experiment is classed as functional, organism-based. On the set-up: dose 5 mg/kg. In short, it runs like this:
as §1

Experiment [9] concerns Mus musculus. The experiment in a line: Agonist activity at 5HT1A receptor in Swiss albino mouse assessed as decrease in rectal temperature at 10 mg/kg, ip after 90 mins. The experiment is classed as functional, organism-based. The arrangement: dose 10 mg/kg. Summed up: as §1
Experiment [10] deals with Mus musculus. The experiment in a line: Agonist activity at 5HT1A receptor in Swiss albino mouse assessed as decrease in rectal temperature at 5 mg/kg, ip after 120 mins. The experiment is classed as functional, organism-based. The arrangement: dose 5 mg/kg. Summed up: as §1
Experiment [11] relates to Mus musculus. The experiment in a line: Agonist activity at 5HT1A receptor in Swiss albino mouse assessed as decrease in rectal temperature at 10 mg/kg, ip after 120 mins. The experiment is classed as functional, organism-based. On the set-up: dose 10 mg/kg. In short, it runs like this:
as §1

Experiment [12] has as its system Mus musculus. As to the kind of experiment: Agonist activity at 5HT1A receptor in Swiss albino mouse assessed as decrease in rectal temperature at 10 mg/kg, ip after 30 mins in presence of WAY 100635 administered 15 mins before drug challenge. The experiment is classed as functional, organism-based. The arrangement: dose 10 mg/kg. In short, it runs like this:
(§2)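 Male Albino Swiss mice (24–28 g). WAY 100635 (0.1 mg/kg, sc, in distilled water) given 15 min before test agent (ip, suspended in 1% Tween 80, 10 ml/kg). Rectal temperature recorded 30 and 60 min after test agent injection. Expressed as Δt versus basal temperature at the start of the experiment.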

Experiment [13] concerns Mus musculus. As to the kind of experiment: Agonist activity at 5HT1A receptor in Swiss albino mouse assessed as decrease in rectal temperature at 10 mg/kg, ip after 60 mins in presence of WAY 100635 administered 15 mins before drug challenge. The experiment is classed as functional, organism-based. On the set-up: dose 10 mg/kg. In short, it runs like this:
as §2

The test system of experiment [14] is Rattus norvegicus. As to the kind of experiment: Behavioral activity in Wistar rat assessed as induction of lower lip retraction at 10 to 20 mg/kg, ip. The experiment is classed as functional, organism-based. In short, it runs like this: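 Male Wistar rats (290–310 g); agent ip in 1% Tween 80 at 2 ml/kg. Rats housed singly in cages and scored 15, 30 and 45 min after dosing: 0 = lower incisors not visible, 0.5 = partly, 1 = fully visible. Maximum total score 3 per rat.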

Experiment [15] deals with Rattus norvegicus. As to the kind of experiment: Behavioral activity in Wistar rat assessed as reduction of 8-OH-DPAT-induced lower lip retraction at 10 to 20 mg/kg, ip administered 45 mins before 8-OH-DPAT challenge.

5-hydroxytryptamine receptor 2A, sequence (P14842 whole entry): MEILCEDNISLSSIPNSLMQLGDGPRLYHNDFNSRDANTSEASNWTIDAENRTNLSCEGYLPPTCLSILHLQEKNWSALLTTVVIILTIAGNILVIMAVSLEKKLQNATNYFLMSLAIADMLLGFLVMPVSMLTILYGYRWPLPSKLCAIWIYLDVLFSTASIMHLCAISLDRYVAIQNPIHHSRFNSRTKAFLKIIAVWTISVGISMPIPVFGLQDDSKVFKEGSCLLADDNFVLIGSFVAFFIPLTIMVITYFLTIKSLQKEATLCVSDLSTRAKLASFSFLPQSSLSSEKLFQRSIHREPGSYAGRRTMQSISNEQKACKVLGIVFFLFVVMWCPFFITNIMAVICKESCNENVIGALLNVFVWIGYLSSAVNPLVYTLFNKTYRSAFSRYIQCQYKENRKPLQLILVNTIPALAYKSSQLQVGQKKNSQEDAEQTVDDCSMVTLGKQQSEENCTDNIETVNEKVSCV
D(2) dopamine receptor, sequence (P61169 whole entry): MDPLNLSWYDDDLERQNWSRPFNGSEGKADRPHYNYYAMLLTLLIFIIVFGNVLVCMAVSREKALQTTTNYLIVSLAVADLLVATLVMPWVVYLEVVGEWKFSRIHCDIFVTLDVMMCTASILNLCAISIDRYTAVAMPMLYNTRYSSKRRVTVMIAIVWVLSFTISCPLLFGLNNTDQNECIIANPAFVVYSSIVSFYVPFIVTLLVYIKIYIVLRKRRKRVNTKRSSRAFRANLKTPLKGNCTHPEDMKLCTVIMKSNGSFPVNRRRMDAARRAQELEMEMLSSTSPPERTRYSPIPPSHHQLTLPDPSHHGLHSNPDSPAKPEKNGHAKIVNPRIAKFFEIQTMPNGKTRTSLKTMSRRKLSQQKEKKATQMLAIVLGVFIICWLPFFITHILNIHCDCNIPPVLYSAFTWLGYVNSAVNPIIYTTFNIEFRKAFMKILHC

Regarding `Cn1c(=O)c2c(nc3n(CCCN4CCN(c5cccc(Cl)c5)CC4)c(-c4ccccc4)cn23)n(C)c1=O`, the Ki in [1] is over 1000 nM.
Regarding `Cn1c(=O)c2c(nc3n(CCCN4CCN(c5ccccc5)CC4)c(-c4ccccc4)cn23)n(C)c1=O`, the Ki is over 1000 nM on D(2) dopamine receptor, 813 nM in [1] and 96.5 nM in experiment [2].
As to `COc1ccccc1N1CCN(CCCN2CCCn3c2nc2c3c(=O)n(C)c(=O)n2C)CC1`, the values for the Ki in experiment [1] and in [2] were 486 nM and 2.8 nM, respectively.
Consider `Cc1cn2c3c(=O)n(C)c(=O)n(C)c3nc2n1CCCN1CCN(c2cccc(Cl)c2)CC1`, for which the Activity entry in the experiment with Mus musculus [3] was “Dose-dependent effect”. Further, the deltaT is -0.5 °C in the experiment on Mus musculus [4]; -0.7 °C in the experiment with Mus musculus [5]; -0.4 °C in the experiment with Mus musculus [6]; -1 °C in the experiment on Mus musculus [7]; -0.5 °C in the experiment on Mus musculus [8]; -0.8 °C in the experiment with Mus musculus [9]. Further, the deltaT was -0.1 °C in the experiment with Mus musculus [10], -0.1 °C in the experiment on Mus musculus [11], -0.9 °C with Mus musculus [12] and -0.5 °C with Mus musculus [13]. Further, the figures for the Ki (at D(2) dopamine receptor; in experiment [1]; in [2]) were 767 nM, 403 nM and 17.1 nM, respectively. Also, the result in the experiment on Rattus norvegicus [14] was inactive.
As for `COc1ccccc1N1CCN(CCN(C(=O)C2CCCCC2)c2ccccn2)CC1`, in the experiment with Rattus norvegicus [15], the outcome was Active.
With `COc1ccccc1N1CCN(CCNC(=O)C2Cn3c(nc4c3c(=O)n(C)c(=O)n4C)N2)CC1` (centres undefined), the inhibitory constant (Ki) in experiment [2] was over 1000 nM.
In experiment [2], `Cn1c(=O)c2c(nc3n2CC(C(=O)NCCN2CCN(c4cccc(Cl)c4)CC2)N3)n(C)c1=O` (centres undefined) displayed a Ki of over 1000 nM.
